Entries after “also recorded” stand apart in the source; their conditions may differ.
What was measured:
human wild-type CFTR [1] = target: T1, human wild-type CFTR (Homo sapiens, UniProt P13569); assay: Fluorescence plate reader assay of CFTR function; format: cell-based; settings: for CFTR activation activity (in words): plate reader assay, structure-activity discussion
Outline: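 FRT cells stably coexpressing human wild-type CFTR and YFP-H148Q, grown near-confluent in 96-well plates. Washed with PBS, then 10 min in PBS with test compound plus 125 nM forskolin. YFP fluorescence read in single wells for 2 s baseline and 12 s after adding iodide solution (final 140 mM). Iodide influx rates give concentration–response curves; EC50 reported as mean ± SEM.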

mice = settings: cited from earlier work
[2] = In vitro hepatic microsomal metabolic stability; format: in vitro ADME, human; settings: 60 min, hepatic microsomes, NADPH, 5 μM
[3] = test system: calcium-activated chloride channels in HT-29 cells; assay: Non-TMEM16A CaCC activity in HT-29 cells expressing YFP; format: cell-based; settings: 10 μM
Outline: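 HT-29 cells expressing YFP used for non-TMEM16A calcium-activated chloride channel activity, with test compound at 10 μM. Iodide influx rate computed from YFP fluorescence.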

human wild-type CFTR [4] = target: T1, human wild-type CFTR; assay: Short-circuit current measurement in CFTR-expressing FRT cells; format: cell-based; settings: data not shown
cellular cAMP level = assay: Cellular cAMP in FRT cells; format: cell-based, rat; settings: 10 μM, 10 min, without or with 90 nM forskolin
cytoplasmic calcium = assay: Cytoplasmic calcium by Fluo-4 fluorescence in FRT cells; format: cell-based, rat; settings: 10 μM, 5 min pretreatment, 100 μM ATP
[5] = test system: loperamide-induced constipation in CD1 mice; assay: Loperamide-induced mouse model of acute constipation; format: in vivo; settings: oral, 1 h before loperamide, 3-h stool
Outline: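 CD1 mice aged 8–10 weeks got test compound or vehicle orally 1 h before loperamide 0.3 mg/kg ip. Vehicle was saline with 5% DMSO and 10% Kolliphor HS 15. Mice kept in metabolic cages with free food and water; stool collected for 3 h. Total weight, pellet count and water content (wet vs dry weight) measured. Mean ± SEM; unpaired Student's t-test, P < 0.05.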

TMEM16A = target: T2, TMEM16A (Homo sapiens, UniProt Q5XXA6); assay: TMEM16A activity in FRT cells expressing YFP; format: cell-based; settings: 10 μM
T2 sequence (Q5XXA6 1-986): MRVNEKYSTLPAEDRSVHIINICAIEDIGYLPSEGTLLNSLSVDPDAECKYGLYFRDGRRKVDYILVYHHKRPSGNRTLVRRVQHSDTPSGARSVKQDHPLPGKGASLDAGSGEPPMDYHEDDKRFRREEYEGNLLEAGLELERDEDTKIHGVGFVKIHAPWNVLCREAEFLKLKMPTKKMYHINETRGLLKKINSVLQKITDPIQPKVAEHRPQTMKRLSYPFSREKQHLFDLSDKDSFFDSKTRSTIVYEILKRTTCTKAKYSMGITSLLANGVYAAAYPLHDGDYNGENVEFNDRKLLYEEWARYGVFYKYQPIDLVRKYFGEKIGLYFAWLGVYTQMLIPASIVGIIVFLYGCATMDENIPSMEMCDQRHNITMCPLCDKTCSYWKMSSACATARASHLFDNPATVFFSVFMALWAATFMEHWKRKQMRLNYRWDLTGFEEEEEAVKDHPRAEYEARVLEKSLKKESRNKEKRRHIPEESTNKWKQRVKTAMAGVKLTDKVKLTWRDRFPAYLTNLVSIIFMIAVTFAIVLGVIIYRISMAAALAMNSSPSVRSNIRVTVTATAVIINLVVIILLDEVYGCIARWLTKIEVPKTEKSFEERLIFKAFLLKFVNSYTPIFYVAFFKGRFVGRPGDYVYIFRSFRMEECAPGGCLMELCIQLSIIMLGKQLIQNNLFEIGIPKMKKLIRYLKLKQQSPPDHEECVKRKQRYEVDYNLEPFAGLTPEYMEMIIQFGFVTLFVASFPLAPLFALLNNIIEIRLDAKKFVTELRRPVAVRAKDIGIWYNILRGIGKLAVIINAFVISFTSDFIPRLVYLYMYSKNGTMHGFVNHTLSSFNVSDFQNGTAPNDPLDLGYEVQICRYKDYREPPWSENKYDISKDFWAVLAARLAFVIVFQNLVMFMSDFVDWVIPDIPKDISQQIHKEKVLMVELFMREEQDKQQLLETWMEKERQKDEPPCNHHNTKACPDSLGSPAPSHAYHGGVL
Outline: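 FRT cells coexpressing YFP and TMEM16A, tested with 10 μM test compound. Run like the YFP iodide-influx plate reader assay; iodide influx rate computed from fluorescence.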

T1 sequence (P13569 whole entry): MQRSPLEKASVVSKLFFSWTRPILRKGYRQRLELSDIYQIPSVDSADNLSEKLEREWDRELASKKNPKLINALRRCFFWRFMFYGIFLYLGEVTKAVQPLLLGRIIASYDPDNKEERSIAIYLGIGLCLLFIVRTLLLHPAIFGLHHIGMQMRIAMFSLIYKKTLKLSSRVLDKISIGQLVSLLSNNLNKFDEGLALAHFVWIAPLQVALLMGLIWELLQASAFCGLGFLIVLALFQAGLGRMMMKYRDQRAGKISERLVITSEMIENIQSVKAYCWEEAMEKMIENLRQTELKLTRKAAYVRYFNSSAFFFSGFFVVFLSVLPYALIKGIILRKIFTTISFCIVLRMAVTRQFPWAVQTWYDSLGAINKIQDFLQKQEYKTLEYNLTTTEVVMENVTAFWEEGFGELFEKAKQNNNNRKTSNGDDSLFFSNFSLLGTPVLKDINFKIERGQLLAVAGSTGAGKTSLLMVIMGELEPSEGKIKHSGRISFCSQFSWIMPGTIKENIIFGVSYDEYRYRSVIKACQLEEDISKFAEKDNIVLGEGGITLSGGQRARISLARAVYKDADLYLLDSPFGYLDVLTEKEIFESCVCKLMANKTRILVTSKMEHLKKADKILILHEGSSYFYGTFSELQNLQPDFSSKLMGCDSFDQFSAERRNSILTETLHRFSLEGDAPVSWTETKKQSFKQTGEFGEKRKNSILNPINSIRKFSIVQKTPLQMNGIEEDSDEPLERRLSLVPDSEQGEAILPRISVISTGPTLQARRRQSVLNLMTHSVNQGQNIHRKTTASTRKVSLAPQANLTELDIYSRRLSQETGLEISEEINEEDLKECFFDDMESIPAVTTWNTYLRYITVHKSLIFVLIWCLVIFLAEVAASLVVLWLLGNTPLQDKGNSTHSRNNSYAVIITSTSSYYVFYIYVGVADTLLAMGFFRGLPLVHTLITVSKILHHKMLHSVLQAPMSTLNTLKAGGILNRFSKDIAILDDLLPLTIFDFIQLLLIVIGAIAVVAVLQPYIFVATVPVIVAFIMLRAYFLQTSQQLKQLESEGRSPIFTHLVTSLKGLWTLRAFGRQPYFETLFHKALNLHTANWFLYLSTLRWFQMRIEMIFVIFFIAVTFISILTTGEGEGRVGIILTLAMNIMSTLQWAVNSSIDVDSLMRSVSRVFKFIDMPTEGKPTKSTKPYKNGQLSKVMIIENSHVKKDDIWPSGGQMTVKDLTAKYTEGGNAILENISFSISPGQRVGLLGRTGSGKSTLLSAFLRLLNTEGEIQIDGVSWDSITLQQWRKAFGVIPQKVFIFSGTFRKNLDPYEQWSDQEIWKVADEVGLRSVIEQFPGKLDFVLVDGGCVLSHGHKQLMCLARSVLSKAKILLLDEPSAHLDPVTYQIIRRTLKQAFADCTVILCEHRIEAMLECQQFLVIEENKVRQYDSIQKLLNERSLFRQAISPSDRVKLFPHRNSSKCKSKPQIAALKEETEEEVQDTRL

Compound | CFTR activation activity (in words) (human wild-type CFTR [1]) | also measured
O=c1c(-c2cccc([N+](=O)[O-])c2)nc2ccccc2n1Cc1cccs1 [3j, 3-(3-Nitrophenyl)-1-(thiophen-2-ylmethyl)quinoxalin-2(1H)-one] | comparable activity | 
Cc1cc2nc(-c3cccc([N+](=O)[O-])c3)c(=O)n(Cc3ccccc3)c2cc1C [2i, 1-Benzyl-6,7-dimethyl-3-(3-nitrophenyl)quinoxalin-2(1H)-one] | reduced activity | 
O=c1c(-c2cccc([N+](=O)[O-])c2)nc2ccccc2n1Cc1cccc2ccccc12 [3f, 1-(Naphthalen-1-ylmethyl)-3-(3-nitrophenyl)quinoxalin-2(1H)-one] | significantly reduced activity | 
O=c1c(-c2cccc([N+](=O)[O-])c2)nc2cc(Br)ccc2n1Cc1ccccc1 [2f, 1-Benzyl-6-bromo-3-(3-nitrophenyl)quinoxalin-2(1H)-one] | good activity; also recorded: underperforms by nearly an order of magnitude compared to unsubstituted 1c | 
O=c1c(-c2cccc([N+](=O)[O-])c2)nc2ccccc2n1Cc1ccc2ccccc2c1 [3g, 1-(Naphthalen-2-ylmethyl)-3-(3-nitrophenyl)quinoxalin-2(1H)-one] | significantly reduced activity | 
N#Cc1cccc(-c2nc3ccccc3n(Cc3ccccc3)c2=O)c1 [1l, 3-(4-Benzyl-3-oxo-3,4-dihydroquinoxalin-2-yl)benzonitrile] | greatly reduced activity | 
O=c1c(-c2ccc3nonc3c2)nc2ccccc2n1Cc1ccccc1 [1m, 3-(Benzo[c][1,2,5]oxadiazol-5-yl)-1-benzylquinoxalin-2(1H)-one] | comparable potency to the nitro analog | 
O=c1c(-c2cccc([N+](=O)[O-])c2)nc2cc(Cl)c(Cl)cc2n1Cc1ccccc1 [2d, 1-Benzyl-6,7-dichloro-3-(3-nitrophenyl)quinoxalin-2(1H)-one] | reduced activity | 
Nc1ccc([N+](=O)[O-])cc1-c1nc2ccccc2n(Cc2ccccc2)c1=O [compound 4] |  | Off-target actions or toxicity (mice; chronic administration in mice): no apparent off-target actions or toxicity; Metabolism (mice): rapid metabolism; Oral bioavailability (mice; mice): minimal oral bioavailability
COC(=O)c1ccc([N+](=O)[O-])c(-c2nc3ccccc3n(Cc3ccccc3)c2=O)c1 [1a, Methyl 3-(4-Benzyl-3-oxo-3,4-dihydroquinoxalin-2-yl)-4-nitrobenzoate] | very low activity | 
O=c1c(-c2cccc([N+](=O)[O-])c2)nc2ccccc2n1Cc1ccccn1 [3h, 3-(3-Nitrophenyl)-1-(pyridin-2-ylmethyl)quinoxalin-2(1H)-one] | comparable activity | 
O=c1c(-c2ccc(F)c([N+](=O)[O-])c2)nc2ccccc2n1Cc1ccccc1 [1i, 1-Benzyl-3-(4-fluoro-3-nitrophenyl)quinoxalin-2(1H)-one] | reduced activity | 
O=c1c(-c2ccccc2)nc2ccccc2n1Cc1ccccc1 [1h, 1-Benzyl-3-phenylquinoxalin-2(1H)-one] | significantly lower activity | 
Nc1ccc(C(=O)O)cc1-c1nc2ccccc2n(Cc2ccccc2)c1=O [1k, 4-Amino-3-(4-benzyl-3-oxo-3,4-dihydroquinoxalin-2-yl)benzoic Acid] | inactive | 
O=c1c(-c2ccc([N+](=O)[O-])cc2)nc2ccccc2n1Cc1ccccc1 [1e, 1-Benzyl-3-(4-nitrophenyl)quinoxalin-2(1H)-one] | reduced activity | 
O=c1c(-c2cccc([N+](=O)[O-])c2)nc2cc(Cl)ccc2n1Cc1ccccc1 [2b, 1-Benzyl-6-chloro-3-(3-nitrophenyl)quinoxalin-2(1H)-one] | good activity | 
O=c1c(-c2ccccc2[N+](=O)[O-])nc2ccccc2n1Cc1ccccc1 [1d, 1-Benzyl-3-(2-nitrophenyl)quinoxalin-2(1H)-one] | reduced activity | 
O=C(O)c1ccc([N+](=O)[O-])c(-c2nc3ccccc3n(Cc3ccccc3)c2=O)c1 [1b, 3-(4-Benzyl-3-oxo-3,4-dihydroquinoxalin-2-yl)-4-nitrobenzoic Acid] | very low activity | 
O=c1c(-c2cccc([N+](=O)[O-])c2)nc2cc(F)c(F)cc2n1Cc1ccccc1 [2g, 1-Benzyl-6,7-difluoro-3-(3-nitrophenyl)quinoxalin-2(1H)-one] | reduced activity | 
O=c1c(-c2ccc(C(F)(F)F)cc2)nc2ccccc2n1Cc1ccccc1 [1f, 1-Benzyl-3-(4-(trifluoromethyl)phenyl)quinoxalin-2(1H)-one] | low activity | 
COC(=O)c1ccc(N)c(-c2nc3ccccc3n(Cc3ccccc3)c2=O)c1 [1j, Methyl 4-Amino-3-(4-benzyl-3-oxo-3,4-dihydroquinoxalin-2-yl)-benzoate] | moderately potent | 
O=c1c(-c2cccc([N+](=O)[O-])c2)nc2ccccc2n1Cc1ccco1 [3i, 1-(Furan-2-ylmethyl)-3-(3-nitrophenyl)quinoxalin-2(1H)-one] | comparable activity | 
O=c1c(-c2cccc([N+](=O)[O-])c2)nc2ccccc2n1Cc1ccccc1 [1c, 1-Benzyl-3-(3-nitrophenyl)quinoxalin-2(1H)-one] |  | Increase in potency compared to 4 (human wild-type CFTR [1]; CFTR activation potency relative to 4): ~10 fold; Compound metabolized [2]: < 40%; Inhibition or activation of calcium-activated chloride channels [3]: neither inhibited nor activated; Potency in nonpermeabilized versus permeabilized CFTR-expressing FRT cells (human wild-type CFTR [4]): similar; Effect on cellular cAMP level (cellular cAMP level): did not affect; Effect on cytoplasmic calcium and ATP-stimulated calcium elevation (cytoplasmic calcium): nor did it elevate cytoplasmic calcium or inhibit the ATP-stimulated elevation in cytoplasmic calcium; Stool weight, pellet number and hydration [5]: fully normalized; Inhibition or activation of TMEM16A (TMEM16A): neither inhibited nor activated
O=c1c(-c2cccc(Br)c2)nc2ccccc2n1Cc1ccccc1 [1g, 1-Benzyl-3-(3-bromophenyl)quinoxalin-2(1H)-one] | low activity | 

— publication PMC5463557 (Journal of medicinal chemistry, 2017)
